Activity calls are given as the source filed them. The calls are words filed in the database; no cut-off is given here.
Legend:
HT-29 [1] = test: Immunomodulatory activity in human HT-29 cells co-cultured with interferon gamma-stimulated THP-1 cells assessed as relative CD-47 protein expression in membrane at 100 uM incubated for 48 hrs by flow cytometry analysis relative to control; type: functional
HT-29 [2] = test: Antiproliferative activity against human HT-29 cells assessed as relative c-Myc protein expression at 100 uM incubated for 48 hrs by flow cytometry analysis relative to control; type: functional
HT-29 [3] = test: Antiproliferative activity against human HT-29 cells assessed as reduction in cell viability incubated for 48 hrs by MTT assay; type: functional, cell-based; conditions: HT-29, 48 h
Procedure, shortened: (§1)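 MTT dye-reduction assay. Cells at 5 × 10^3/well in DMEM with 10% FBS, treated with serial dilutions of compound (DMSO stocks) for 2 days at 37 °C, 5% CO2. MTT added for a further 3 h, formazan dissolved in DMSO, absorbance read at 550 nm. Viability expressed as % of untreated cells; IC50 determined graphically from three independent experiments.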

MCF7 = test: Antiproliferative activity against human MCF7 cells assessed as reduction in cell viability incubated for 48 hrs by MTT assay; type: functional, cell-based; conditions: MCF7, 48 h; procedure, shortened: as §1
HEK293 [4] = test: Anti-vasculogenic activity against HEK293 cells assessed as disruption of tube-like structures at 100 uM incubated for 24 hrs by Matrigel based imaging analysis; type: functional, cell-based; conditions: Homo sapiens
Procedure, shortened: (§2)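 HEK-293 cells seeded at 5 × 10^4 cells/well on Matrigel (pre-incubated with medium 24 h at 37 °C), grown 24 h at 37 °C until tube-like structures form; compounds then added in medium and incubated a further 24 h at 37 °C. Disruption of preformed tube-like structures assessed by imaging.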

HT-29 [5] = test: Immunomodulatory activity in human HT-29 cells co-cultured with interferon gamma-stimulated THP-1 cells assessed as IL-6 level at 100 uM incubated for 48 hrs by ELISA analysis (reference value: 192 +/- 16 pg/ml); type: functional
Procedure, shortened: (§3)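 HT-29 cells co-cultured with IFN-γ (10 ng/ml)-stimulated THP-1 cells and treated 48 h with compound at 100 µM. Culture media collected and IL-6 measured by human IL-6 ELISA, in pg/mL and as % of control. Mean of three experiments.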

A549 = test: Antiproliferative activity against human A549 cells assessed as reduction in cell viability incubated for 48 hrs by MTT assay; type: functional, cell-based; conditions: A549, 48 h; procedure, shortened: as §1
HEK293 [6] = test: Anti-vasculogenic activity against HEK293 cells assessed as disruption of tube-like structures at <75 uM incubated for 24 hrs by Matrigel based imaging analysis; type: functional, cell-based; conditions: Homo sapiens; procedure, shortened: as §2
HMEC-1 [7] = test: Antiangiogenic activity in HMEC-1 cells assessed as inhibition of endothelial microtubes formation at 100 uM incubated for 24 hrs by matrigel based imaging analysis; type: functional, cell-based; conditions: Homo sapiens
Procedure, shortened: (§4)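 HMEC-1 cells at 2 × 10^4 cells/well seeded on Matrigel (10 mg/mL, gelled 30 min at 37 °C) in EGM-2MV medium with SingleQuots, allowed to attach 30 min at 37 °C. Compounds then added in medium; after 24 h at 37 °C, microtube formation/destruction evaluated from pictures.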

[8] = Toxicity against interferon gamma-stimulated human THP-1 monocyte cells co-cultured with human HT-29 cells assessed as reduction in cell viability at 100 uM incubated for 48 hrs by flow cytometry analysis; type: cell-based; conditions: thp-1, 48 h
Procedure, shortened: (§5)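 HT-29 cells at 10^5/well seeded and grown 24 h. Medium then replaced with medium containing IFN-γ (10 ng/ml), 5 × 10^5 THP-1 cells/well and compound at 100 µM; DMSO used as control. After 48 h, THP-1 cells collected from supernatant and cancer cells by trypsinisation. Both fixed in 4% paraformaldehyde and counted by flow cytometry relative to control.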

HT-29 [9] = test: Immunomodulatory activity in human HT-29 cells co-cultured with interferon gamma-stimulated THP-1 cells assessed as relative IL-6 level at 100 uM incubated for 48 hrs by ELISA analysis relative to control; type: functional; procedure, shortened: as §3
HT-29 [10] = test: Antiproliferative activity against human HT-29 cells assessed as relative VEGFR-2 protein expression in whole cell at 100 uM incubated for 48 hrs by flow cytometry analysis relative to control; type: functional
HT-29 [11] = test: Immunomodulatory activity in human HT-29 cells co-cultured with interferon gamma-stimulated THP-1 cells assessed as cell viability at 100 uM incubated for 48 hrs by flow cytometry analysis relative to control; type: functional; conditions: read-out: Activity; procedure, shortened: as §5
HMEC-1 [12] = test: Antiangiogenic activity in HMEC-1 cells assessed as inhibition of endothelial microtubes formation at <75 uM incubated for 24 hrs by matrigel based imaging analysis; type: functional, cell-based; conditions: Homo sapiens; procedure, shortened: as §4
HT-29 [13] = test: Immunomodulatory activity in human HT-29 cells co-cultured with interferon gamma-stimulated THP-1 cells assessed as reduction in IL-6 level at 100 uM incubated for 48 hrs by ELISA analysis relative to control; type: functional; set-up: scale not given: the % may be the effect or the level left; procedure, shortened: as §3
HT-29 [14] = test: Antiproliferative activity against human HT-29 cells assessed as reduction in IL-6 secretion at 100 uM incubated for 48 hrs by ELISA assay; type: functional, cell-based
Procedure, shortened: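 HT-29 monocultures at 10^5 cells/well treated 48 h with compound at 100 µM in 500 µL growth medium. Media collected and secreted IL-6 measured with a human IL-6 ELISA kit.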

HT-29 [15] = test: Antiproliferative activity against human HT-29 cells assessed as relative VEGFR-2 protein expression in membrane at 100 uM incubated for 48 hrs by flow cytometry analysis relative to control; type: functional
[16] = Cytotoxicity against HEK293 cells assessed as reduction in cell viability incubated for 48 hrs by MTT assay; type: toxicity, cell-based; conditions: human; procedure, shortened: as §1
HT-29 [17] = test: Antiproliferative activity against human HT-29 cells assessed as relative PD-L1 protein expression in whole cell at 100 uM incubated for 48 hrs by flow cytometry analysis relative to control; type: functional
HT-29 [18] = test: Antiproliferative activity against human HT-29 cells assessed as relative PD-L1 protein expression in membrane at 100 uM incubated for 48 hrs by flow cytometry analysis relative to control; type: functional
HT-29 [19] = test: Immunomodulatory activity in human HT-29 cells co-cultured with interferon gamma-stimulated THP-1 cells assessed as relative PD-L1 protein expression in membrane at 100 uM incubated for 48 hrs by flow cytometry analysis relative to control; type: functional
HT-29 [20] = test: Immunomodulatory activity in human HT-29 cells co-cultured with interferon gamma-stimulated THP-1 cells assessed as inhibition of cell growth at 100 uM incubated for 48 hrs by flow cytometry analysis relative to control; type: functional; procedure, shortened: as §5
HT-29 [21] = test: Immunomodulatory activity in human HT-29 cells co-cultured with interferon gamma-stimulated THP-1 cells assessed as inhibition of CD-47 protein expression at 100 uM incubated for 48 hrs by flow cytometry analysis relative to control; type: functional

IC50 (HT-29 [3]) [µM] | IC50 (MCF7) [µM] | IC50 (A549) [µM] | SMILES | Activity (HT-29 [1]) [%] | Activity (HT-29 [2]) [%] | Activity (HEK293 [4]) | Activity (HT-29 [5]) [pg/mL] | Activity (HEK293 [6]) | Activity (HMEC-1 [7]) | Activity [8] | Activity (HT-29 [9]) [%] | Activity (HT-29 [10]) [%] | viability at 100 µM (HT-29 [11]) [%] | Activity (HMEC-1 [12]) | Activity (HT-29 [15]) [%] | IC50 at 48 h [16] [µM] | Activity (HT-29 [17]) [%] | Activity (HT-29 [18]) [%] | Activity (HT-29 [19]) [%] | inhibition at 100 µM (HT-29 [20]) [%] | further results
81 | 88 | > 100 | Nc1cccc(-c2nnn(Cc3cccc(Cl)c3)n2)c1 | 95 | 76 | Active | 6 | inactive | Active | Non-Toxic | 3 | 99 | 48 | inactive | 97 | > 100 | 97 | >100 | 94 |  | Activity (HT-29 [13]): >95%; Activity (HT-29 [14]): inactive
72 | > 100 | > 100 | Nc1cccc(-c2nnn(Cc3ccc(Cl)cc3)n2)c1 | 93 | 80 | Active | 11 | inactive | Active | Non-Toxic | 6 | 96 | 22 | inactive | >100 | 91 | 99 | >100 | 114 | > 70 | Activity (HT-29 [13]): 94%; Activity (HT-29 [14]): inactive
> 100 | 84 | > 100 | O=[N+]([O-])c1cccc(-c2nnn(Cc3ccc(Cl)cc3)n2)c1 | 88 | 90 |  |  |  |  | Non-Toxic |  | 45 | 93 |  | 95 | > 100 | 87 | 93 | 93 |  | 
 |  |  | Cc1ccc(Cn2nnc(-c3cccc(N)c3)n2)cc1 | 67 |  |  |  |  |  | Non-Toxic |  |  | 28 |  |  |  |  |  | 90 | > 70 | inhibition at 100 µM (HT-29 [21]): > 30%
 |  |  | Cc1cccc(Cn2nnc(-c3cccc(N)c3)n2)c1 | 69 | >100 |  |  |  |  | Non-Toxic |  | >100 | 15 |  | >100 |  | 81 | >100 | 99 | > 70 | inhibition at 100 µM (HT-29 [21]): > 30%
